# Source: PubChem
# An excerpt weighted towards active compounds, which were near 9.6% of everything screened.
# MT stabilizer = microtubule stabilization, imaging screen | HeLa tubulin immunostaining HCS, 24 h; share of cells brighter than vehicle mean+2SD | % tubulin-high responders, % at 10 µM | AID 2205 | actives 0.83% (n = 200,000);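 active means plate Z-score above 3 for both tubulin-high and condensed-nucleus cell shares, with cell loss under 80%, at 10 µM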;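 further: anti alpha tubulin signal scored within the nucleus-defined area of each cell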
# Lmaj promast = Leishmania major promastigote growth inhibition; Leishmania major promastigotes, resazurin fluorescence viability; inhibition, % at 10 µM; actives 9% (n = 200,000); AID 1063; in the data active means inhibition above about 50%;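 further: promastigotes grown with compound for 44 hours at 28 °C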
# b-catenin transl = modulators of beta-catenin nuclear translocation; HeLa beta-catenin nuclear translocation, immunofluorescence imaging; nuclear translocation activity, % at 5 µM; actives 0.3% (n = 190,000); AID 1665;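 active means nuclear translocation activity above 50% at 5 µM, with a well cell count of 50 or more; inconclusive means wells under 50 cells across six images, flagged as toxic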;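 further: per-cell ratio of nuclear to cytoplasmic median beta-catenin stain intensity; plate controls were DMSO negative control for no effect and GSK-3 inhibitor IX positive control for full effect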
#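 Test system: human HeLa cells, endogenous beta-catenin. Times: 24 h compound exposure, 37°C. Measured by: beta-catenin immunofluorescence imaging with DAPI.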
# Ba/F3 V617F tox = loss of viability in JAK2V617F-driven Ba/F3 cells; Ba/F3 EpoR-JAK2V617F viability, ATP luminescence; inhibition, % at 5.6 µM; actives 1.1% (n = 220,000); AID 1446;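 active means inhibition above the campaign mean plus 3 SD over all tested compounds, cut at about 24% in these data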;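 further: cytokine-independent growth of Ba/F3 cells driven by EpoR plus mutant JAK2; 0% = DMSO-treated cells and 100% = JAK inhibitor I control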
# BaF3 parental = parental Ba/F3 viability inhibition as JAK2V617F counter-screen; actives 1.1% (n = 220,000); inhibition, % at 5.6 µM; CellTiter-Glo ATP luminescence;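 active means inhibition above a per-campaign cutoff, the mean inhibition of all tested compounds plus 3 SD, cut at about 27% in these data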;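 further: 0% = DMSO wells and 100% = JAK Inhibitor I control wells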
# APP 5UTR inh = APP translation inhibition; inhibition, % at 2 µM; AID 1285; actives 0.82% (n = 190,000); SH-SY5Y APP 5'UTR-luciferase reporter, luminescence;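 active means inhibition above a set limit, derived from the sample mean plus 3 SD, cut at about 45% in these data; inconclusive means one replicate passes the limit while the other fails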
# BaF3 parental 2 = parental Ba/F3 viability inhibition for JAK2V617F counter-screen. AID 1520. inhibition, % at 5.6 µM. shares compounds with Ba/F3 V617F tox. actives 31% (n = 580). CellTiter-Glo luminescence; cells kept alive by added IL-3;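 active means cell growth inhibition above the hit limit set in the earlier mutant JAK2 cell screen, cut at about 27% in these data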;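 further: plate controls were DMSO-treated cells for no effect and JAK Inhibitor I control wells for full effect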
# JAK2V617F conf = Ba/F3 EpoR-JAK2V617F viability loss, confirmation; shares compounds with Ba/F3 V617F tox; CellTiter-Glo luminescence; inhibition, % at 5.6 µM; actives 66% (n = 580);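 active means mean inhibition above the hit cutoff derived in the earlier primary screen, cut at about 25% in these data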;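 further: 0% = DMSO-treated cells and 100% = JAK inhibitor I control wells; higher means lower luminescence from reduced cell ATP and viability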
# The depositor's hits bear a star; ? = inconclusive; / = no result shown.
SMILES,MT stabilizer,Lmaj promast,b-catenin transl,Ba/F3 V617F tox,BaF3 parental,APP 5UTR inh,BaF3 parental 2,JAK2V617F conf
Cc1cc(NC(=O)CSc2nc(-c3ccco3)cc(C(F)(F)F)n2)no1,39.1*,-0.9,3.9,60.7*,4.6,18.4,48.4*,90.5*
CCCCCCCCSc1nnc(/N=C/N(C)C)s1,/,/,-0.7,-6.5,2.3,/,/,/
C1=C(c2ccccc2)Nc2ccccc2N=C1c1ccccc1,2.9,6.9,1.2,101.7*,1.1,1.4,-3.3,3.1
O=C(NCc1cccnc1)c1cccc(Cl)c1,2.4,-7.0,-3.0,0.1,4.7,1.2,/,/
O=C(NCCCCCCNC(=O)c1ccc(Br)s1)c1ccc(Br)s1,2.8,-0.5,2.4,37.1*,-0.6,9.6,-2.4,19.6
CCC(C)C(=O)Nc1c2c(nc3c1CCC3)CCCC2 (configuration not stated),1.2,-3.5,-6.8,31.9*,18.0,14.6,-6.1,-19.9
CCOC(=O)N1CCC(NC(=O)c2cc(C(=O)NC3CCN(Cc4ccccc4)CC3)ccc2CO)CC1,1.7,0.8,-2.1,1.3,11.5,3.4,/,/
CCN(CC)S(=O)(=O)c1ccc(C)c(NC(=O)CN2CCN(C)CC2)c1,/,/,-0.7,-5.4,-1.9,/,/,/
Cc1ccc(CNC(=O)Cc2noc3ccccc23)cc1,1.9,-3.4,-2.5,4.4,8.1,-104.0,/,/
Oc1ccc(Cl)cc1N=Cc1sc2ccccc2c1Cl,1.6,-2.0,-3.3,39.8*,16.1,-22.1,21.5,86.0*
Cc1ccccc1Nc1nc(N)nc(CCl)n1,/,/,1.0,37.1*,-5.0,/,-2.6,9.0
COC(=O)/C=C/c1ccc(OC(=O)OC)c(OC(=O)OC)c1,5.7,40.3,0.4,29.6*,7.2,21.8,2.8,82.3*
Cc1ccc(NC(=O)C(=Cc2ccc(C(=O)O)cc2)C(=O)Nc2ccc(C)cc2C)c(C)c1,/,/,3.5,35.6*,0.8,/,6.2,61.1*
CC1(C)C=C(c2ccc(O)cc2)CC(C)(C)N1,4.4,12.1,-2.2,-0.6,5.1,-0.5,/,/
C=CCc1ccccc1OCC(O)CNC(C)C (configuration not stated),4.2,2.5,/,1.1,9.2,-4.1,/,/
Cc1ccc(S(=O)(=O)N2CCC(C(=O)N[C@@H](C)C(=O)Nc3ccc4c(c3)OCO4)CC2)cc1,2.1,-3.3,-1.3,43.3*,7.4,/,-0.2,6.2
COc1ccc2nc(-c3ccccc3)cc(OC)c2c1,2.0,49.9,-1.4,0.5,6.1,-11.7,/,/
Cc1ccc2nc3c(cc2c1)CN(Cc1ccco1)C(=NCC1CCCO1)S3 (configuration not stated),5.2,39.9,-0.8,1.4,5.8,18.5,/,/
Cc1cccc(OCc2nnc(NC(=O)Cc3cccs3)s2)c1,5.1,-4.7,-1.0,0.4,4.9,1.1,/,/
O=C(N/C(=C/c1ccccc1Cl)C(=O)N1CCCC1)c1ccccc1,2.8,8.8,/,-3.0,0.9,-1.6,/,/
CCn1c(SC)nnc1-c1ccc(S(=O)(=O)N2CCCCC2)cc1,2.0,-5.4,/,-4.3,0.5,1.8,/,/
COc1ccc(/C=N/NC(=O)CCn2cnc(-c3ccccc3)c2-c2ccccc2)cc1,13.7,11.5,60.1*,46.9*,11.0,89.2*,62.3*,94.0*
COc1ccc(-c2[nH]ncc2CN2CCC(O)(c3ccc(Cl)cc3)CC2)cc1,/,/,-5.2,41.5*,10.6,/,34.2*,40.7*
C[n+]1nc(Nc2ccccc2)sc1-c1ccc(C(=O)O)cc1,/,/,-2.0,/,/,/,/,/
Cc1ccc(Nc2nc(-c3ccc(O)c(O)c3)cs2)nc1,1.7,98.7*,20.0,92.1*,16.8,5.9,95.5*,98.5*
SMILES,MT stabilizer,Lmaj promast,b-catenin transl,Ba/F3 V617F tox,BaF3 parental,APP 5UTR inh,BaF3 parental 2,JAK2V617F conf
COc1cc(C)c(C(C)C)cc1S(=O)(=O)n1cnc(C)c1,14.2*,4.1,93.1*,63.0*,16.3,-11.8,61.4*,92.4*
CC(C)CCNC(=O)C(c1ccco1)N(CCCO)C(=O)Cn1nnc(-c2ccc(F)cc2)n1 (configuration not stated),2.2,-5.0,0.4,49.2*,-1.9,-10.3,-7.7,-3.0
Cc1ccc(S(=O)(=O)N2CCCC2C(=O)O)s1 (configuration not stated),1.5,-5.2,2.9,-0.9,3.4,-20.4,/,/
Cc1ccc(S(=O)(=O)Nc2ccc(C(N)=O)cc2)cc1[N+](=O)[O-],1.7,-9.7,0.5,-3.4,2.8,-0.6,/,/
C=CCn1c(Sc2ncc([N+](=O)[O-])s2)n[nH]c1=O,/,/,0.9,77.2*,24.5,/,-4.1,8.9
COc1ccc(CNC(=O)CCSCc2cccc(Cl)c2)c(OC)c1,1.7,-1.2,3.5,0.1,4.4,-3.6,/,/
CCOC(=O)C1CCN(Cc2ccc(OC)cc2OC)CC1,3.6,-2.0,-0.6,-3.9,2.7,-12.7,/,/
COC1(OC)C(/C=C/c2ccc(C)cc2)C(C#N)(C#N)C1(OC)OC (configuration not stated),3.9,47.5,/,36.7*,1.0,-1.9,-1.5,50.3*
O=C(c1cnc2ccc3ccccc3c2c1)c1cc(F)ccc1O,/,/,3.9,26.3*,16.0,/,17.7,39.5*
OC(c1ccccn1)C1CCN(Cc2nc(C(c3ccccc3)c3ccccc3)no2)CC1 (configuration not stated),2.1,-2.4,-1.6,-0.4,5.3,-0.4,/,/
COc1ccc(-c2nnc(SCC(=O)Nc3ncc(C)s3)n2-c2ccccc2)cc1OC,58.5*,19.5,31.8,85.5*,7.5,-4.0,17.7,22.4
Cc1ccc(S(=O)(=O)N(CCCN2CCCC2=O)Cc2cc3c(C)ccc(C)c3[nH]c2=O)cc1,1.1,1.2,-2.7,61.6*,23.2,-1.5,-6.5,12.1
Cc1ccc(/C=C2\SC(=S)N(CCC(=O)NNS(=O)(=O)c3ccccc3)C2=O)cc1,/,/,-0.9,-5.0,-8.2,/,/,/
Nc1nc(CCl)nc(Nc2ccc3ccccc3c2)n1,/,/,20.6,100.1*,24.3,/,8.7,99.0*
CCOc1ccc(NC2=NC(C)(C)N=C(N)N2)cc1,4.0,5.4,-4.9,40.6*,25.8,-2.4,83.0*,92.8*
COc1cccc(N(C(=O)CCl)C(C(=O)NCCc2ccccc2)c2cccs2)c1 (configuration not stated),5.2,100.2*,1.8,99.2*,3.7,4.3,21.3,99.1*
O=C(O)c1ccc(CNCc2ccc(F)cc2)cc1,6.3,-4.8,-1.4,-1.0,-0.1,-21.4,/,/
CS(=O)(=O)c1nc(-c2ccco2)cc(C(F)(F)F)n1,7.8,42.0,-2.8,41.5*,20.6,-0.5,8.2,69.8*
COc1cccc(C(=O)COc2cccc(NC(=O)c3cccc([N+](=O)[O-])c3)c2)c1,0.8,23.9,-2.3,42.1*,10.4,-4.3,-2.7,-9.5
Cc1ccc(S(=O)(=O)N(C)C)cc1-n1c(SCC(=O)Nc2ccc(F)cc2)nc2ccccc2c1=O,3.7,32.7,2.9,0.8,5.4,2.8,/,/
O=C(O[C@@H]1OC2COC(=O)c3cc(O)c(O)c(O)c3-c3c(cc(O)c(O)c3O)C(=O)O[C@@H]([C@H]1O)[C@@H]2O)c1cc(O)c(O)c(O)c1,1.7,-6.5,1.9,47.9*,9.4,12.1,-2.8,-6.8
